Test results as given in ChEMBL document CHEMBL4316592, “Synthesis of new derivatives of boehmeriasin A and their biological evaluation in liver cancer” (Eur J Med Chem, 2019).
Activity calls are given as the source filed them. The rule behind the calls is not given here.

Columns and labels:
Huh-7 [1] = assay: Cytotoxicity against human HuH7 cells after 72 hrs by SRB assay; format: functional, cell-based; settings: Homo sapiens, Huh-7, 72 h; read-out: IC50
Method in brief: (§1)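 SRB assay. Cells plated per well (HCT116 3000; Huh7, Hep3B, HepG2, MCF-7 2000; Mahlavu, FOCUS, SNU475 1000) and grown 24 h. Compounds came from 20 mM DMSO stocks and were tested in triplicate, 40 to 2,5 (or 2,5 to 0,03) per printed range, for 72 h. Cells fixed in 10% TCA, stained with 0.4% SRB, dye dissolved in 10 mM Tris, A515 read. IC50 derived after DMSO normalization.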

MCF7 = assay: Cytotoxicity against human MCF7 cells after 72 hrs by SRB assay; format: functional, cell-based; settings: Homo sapiens, MCF7, 72 h; read-out: IC50; method in brief: as §1
HCT-116 = assay: Cytotoxicity against human HCT116 cells after 72 hrs by SRB assay; format: functional, cell-based; settings: Homo sapiens, HCT-116, 72 h; read-out: IC50; method in brief: as §1
[2] = Cytotoxicity against human FOCUS cells after 72 hrs by SRB assay; format: functional, cell-based; settings: Homo sapiens, 72 h; read-out: IC50; method in brief: as §1
MCF-12A = assay: Cytotoxicity against human MCF12A cells after 72 hrs by SRB assay; format: cell-based; settings: Homo sapiens, MCF-12A, 72 h; read-out: IC50
MCF-10A = assay: Cytotoxicity against human MCF10A cells after 72 hrs by SRB assay; format: cell-based
Mahlavu [3] = assay: Cytotoxicity against human Mahlavu cells after 24 hrs by RTCA analysis; format: functional, cell-based
Method in brief: (§2)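 xCELLigence impedance real-time growth assay. Huh7 (2000) or Mahlavu (1000) cells plated, treated after 24 h at log phase with a 2-fold dilution series (4 steps) from a top concentration of 1. Cell index recorded every 10 min for 24 h, then every 30 min. Growth inhibition normalized to DMSO; IC50 taken at 24, 48, 72 h.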

Mahlavu [4] = assay: Cytotoxicity against human Mahlavu cells after 72 hrs by RTCA analysis; format: functional, cell-based; method in brief: as §2
Huh-7 [5] = assay: Induction of apoptosis in human HuH7 cells assessed as increase in cytochrome C levels at 1 uM by Hoechst staining-based assay; format: functional, cell-based
Huh-7 [6] = assay: Induction of apoptosis in human HuH7 cells assessed as increase in cleaved PARP levels at 1 uM after 72 hrs by Western blot analysis; format: functional, cell-based
Mahlavu [7] = assay: Induction of apoptosis in human Mahlavu cells assessed as chromatin condensation at 1 uM by Hoechst staining-based assay; format: functional, cell-based
Mahlavu [8] = assay: Induction of apoptosis in human Mahlavu cells assessed as apoptotic body formation at 1 uM by Hoechst staining-based assay; format: functional, cell-based
Huh-7 [9] = assay: Induction of apoptosis in human HuH7 cells assessed as early apoptotic cells at 1 uM after 24 hrs by Annexin V-FITC/propidium iodide staining-based flow cytometric analysis (reference value: 0.17%); format: functional
Huh-7 [10] = assay: Induction of apoptosis in human HuH7 cells assessed as late apoptotic cells at 1 uM after 24 hrs by Annexin V-FITC/propidium iodide staining-based flow cytometric analysis (reference value: 2.51%); format: functional
Huh-7 [11] = assay: Induction of apoptosis in human HuH7 cells assessed as viable cells at 1 uM after 48 hrs by Annexin V-FITC/propidium iodide staining-based flow cytometric analysis (reference value: 97.42%); format: functional; settings: Huh-7, 48 h, read-out: Activity
Huh-7 [12] = assay: Induction of apoptosis in human HuH7 cells assessed as early apoptotic cells at 1 uM after 48 hrs by Annexin V-FITC/propidium iodide staining-based flow cytometric analysis (reference value: 0.02%); format: functional
Huh-7 [13] = assay: Induction of apoptosis in human HuH7 cells assessed as early apoptotic cells at 1 uM after 72 hrs by Annexin V-FITC/propidium iodide staining-based flow cytometric analysis (reference value: 0.03%); format: functional
Huh-7 [14] = assay: Induction of apoptosis in human HuH7 cells assessed as necrotic cells at 1 uM after 72 hrs by Annexin V-FITC/propidium iodide staining-based flow cytometric analysis (reference value: 0.43%); format: functional
Mahlavu [15] = assay: Induction of apoptosis in human Mahlavu cells assessed as late apoptotic cells at 1 uM after 48 hrs by Annexin V-FITC/propidium iodide staining-based flow cytometric analysis (reference value: 1.45%); format: functional
Mahlavu [16] = assay: Induction of apoptosis in human Mahlavu cells assessed as necrotic cells at 1 uM after 48 hrs by Annexin V-FITC/propidium iodide staining-based flow cytometric analysis (reference value: 0.07%); format: functional
Mahlavu [17] = assay: Induction of apoptosis in human Mahlavu cells assessed as late apoptotic cells at 1 uM after 72 hrs by Annexin V-FITC/propidium iodide staining-based flow cytometric analysis (reference value: 3.48%); format: functional
Mahlavu [18] = assay: Induction of apoptosis in human Mahlavu cells assessed as necrotic cells at 1 uM after 72 hrs by Annexin V-FITC/propidium iodide staining-based flow cytometric analysis (reference value: 0.22%); format: functional
Huh-7 [19] = assay: Cell cycle arrest in human HuH7 cells assessed as accumulation of cells at subG1 phase at 1 uM after 24 hrs by propidium iodide staining-based flow cytometric analysis (reference value: 6.8%); format: functional
Huh-7 [20] = assay: Cell cycle arrest in human HuH7 cells assessed as accumulation of cells at G1 phase at 1 uM after 24 hrs by propidium iodide staining-based flow cytometric analysis (reference value: 41.7%); format: functional
Huh-7 [21] = assay: Cell cycle arrest in human HuH7 cells assessed as accumulation of cells at G1 phase at 1 uM after 48 hrs by propidium iodide staining-based flow cytometric analysis (reference value: 44.2%); format: functional
Huh-7 [22] = assay: Cell cycle arrest in human HuH7 cells assessed as accumulation of cells at S phase at 1 uM after 48 hrs by propidium iodide staining-based flow cytometric analysis (reference value: 19.1%); format: functional
Mahlavu [23] = assay: Cell cycle arrest in human Mahlavu cells assessed as accumulation of cells at G2/M phase at 1 uM after 24 hrs by propidium iodide staining-based flow cytometric analysis (reference value: 24.7%); format: functional
Mahlavu [24] = assay: Cell cycle arrest in human Mahlavu cells assessed as accumulation of cells at subG1 phase at 1 uM after 48 hrs by propidium iodide staining-based flow cytometric analysis (reference value: 22.6%); format: functional
Mahlavu [25] = assay: Cell cycle arrest in human Mahlavu cells assessed as accumulation of cells at G1 phase at 1 uM after 48 hrs by propidium iodide staining-based flow cytometric analysis (reference value: 43.5%); format: functional
Huh-7 [26] = assay: Down-regulation of cyclin E protein expression in human HuH7 cells at 1 uM after 24 to 72 hrs by Western blot analysis; format: functional, cell-based
Mahlavu [27] = assay: Down-regulation of CDK1 protein expression in human Mahlavu cells at 1 uM after 24 to 72 hrs by Western blot analysis; format: functional, cell-based
Mahlavu [28] = assay: Down-regulation of CDK2 protein expression in human Mahlavu cells at 1 uM after 24 to 72 hrs by Western blot analysis; format: functional, cell-based

Row | SMILES | IC50 (Huh-7 [1]) | IC50 (MCF7) | IC50 (HCT-116) | IC50 [2] | IC50 (MCF-12A) | IC50 (MCF-10A) | IC50 (Mahlavu [3]) | IC50 (Mahlavu [4]) | Activity (Huh-7 [5]) | Activity (Huh-7 [6]) | Activity (Mahlavu [7]) | Activity (Mahlavu [8]) | Activity (Huh-7 [9]) | Activity (Huh-7 [10]) | viability at 1 µM (Huh-7 [11]) | Activity (Huh-7 [12]) | Activity (Huh-7 [13]) | Activity (Huh-7 [14]) | Activity (Mahlavu [15]) | Activity (Mahlavu [16]) | other results
1 | COc1ccc2c3c(c4cc(OC)c(OC)cc4c2c1)CN1CCCCC1C3O (racemic) | 2 nM | 1 nM | < 1 nM | 12 nM | < 2000 nM | 200 nM | 10 nM | 10 nM | Active | Active | Active | Active | 0% | 0.93% | 94.2% | 0.07% | 0.2% | 0.13% | 0.98% | 0.07% | Activity (Mahlavu [17]): 35.08%; Activity (Mahlavu [18]): 2.26%; Activity (Huh-7 [19]): 23.1%; Activity (Huh-7 [20]): 31.6%; Activity (Huh-7 [21]): 35.5%; Activity (Huh-7 [22]): 21%; Activity (Mahlavu [23]): 32.4%; Activity (Mahlavu [24]): 20.4%; Activity (Mahlavu [25]): 37.2%; Activity (Huh-7 [26]): Active; Activity (Mahlavu [27]): Active; Activity (Mahlavu [28]): Active
2 | COc1ccc2c3c(c4cc(OC)c(OC)cc4c2c1)CN1CCCC[C@@H]1C3 | 8 nM | 5 nM | 700 nM | 20 nM | 70 nM | 140 nM | 200 nM | 600 nM | Active | Active | Active | Active | 0.07% | 1.03% | 93.8% | 0.18% | 0.1% | 0.34% | 7.07% | 1.16% | Activity (Mahlavu [17]): 12.74%; Activity (Mahlavu [18]): 1.84%; Activity (Huh-7 [19]): 13.6%; Activity (Huh-7 [20]): 43.1%; Activity (Huh-7 [21]): 54.6%; Activity (Huh-7 [22]): 13.5%; Activity (Mahlavu [23]): 23.7%; Activity (Mahlavu [24]): 28.3%; Activity (Mahlavu [25]): 44.6%; Activity (Huh-7 [26]): Active; Activity (Mahlavu [27]): Active; Activity (Mahlavu [28]): Active
